Reference: ChEMBL document CHEMBL3632543, “Structural Dissection of Crotalicidin, a Rattlesnake Venom Cathelicidin, Retrieves a Fragment with Antimicrobial and Antitumor Activity” (J Med Chem, 2015)
≈ marks a conversion by molar mass, not a printed value. Calls of active or inactive are those of the source. The rule behind the calls is not given here. Where a SMILES comes first, the peptide text is derived from it.

Assays:
[1] = system: HL-60; test: Cytotoxicity against human HL60 cells after 4 hrs by cell titer blue dye assay; assay type: functional, cell-based
Procedure, shortened: (§1)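 Suspension cells (~60 000) were mixed with 2-fold peptide dilutions (0.1–100 μM final) in DMEM/2% FBS, 30 min at 37 °C, 5% CO2. ~10 000 cells per well then received Cell Titer Blue. Resorufin fluorescence (ex 530/em 590 nm) was read at 4 and 24 h; viability relative to medium-only controls; triplicate.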

[2] = system: Enterococcus faecalis; test: Antibacterial activity against Enterococcus faecalis ATCC 29212 by microdilution method; assay type: functional
Procedure, shortened: (§2)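 Strains subcultured at least twice on sheep blood agar and incubated 24 h before testing; inoculum made by direct suspension in saline to 0.5 McFarland turbidity. MIC determined by broth microdilution in Mueller–Hinton broth following CLSI guidelines; gentamicin run as control antibiotic.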

[3] = system: Staphylococcus aureus; test: Antibacterial activity against Staphylococcus aureus ATCC 29213 by microdilution method; assay type: functional; procedure, shortened: as §2
[4] = system: THP-1; test: Cytotoxicity against human THP1 cells after 24 hrs by cell titer blue dye assay; assay type: functional, cell-based
Procedure, shortened: (§3)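 Tumor cells cultured in DMEM with 10% FBS, 37 °C, 5% CO2, kept at 10^5–10^6 cells/mL. About 60 000 cells mixed with 2-fold serial peptide dilutions (final 0.1–100 μM) in DMEM with 2% FBS for 30 min at 37 °C. About 10 000 treated cells per well then got Cell Titer Blue; fluorescence (ex 530, em 590 nm) read 4 and 24 h after dye addition. Viability relative to medium-only controls; triplicate.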

[5] = system: HeLa S3; test: Cytotoxicity against human HeLaS3 cells after 24 hrs by cell titer blue dye assay; assay type: functional, cell-based; procedure, shortened: as §3
[6] = system: Pseudomonas aeruginosa; test: Antibacterial activity against Pseudomonas aeruginosa ATCC 27853 by microdilution method; assay type: functional; procedure, shortened: as §2
[7] = system: U-937; test: Cytotoxicity against human U937 cells after 4 hrs by cell titer blue dye assay; assay type: functional, cell-based; conditions: for IC50: U-937, 4 h; procedure, shortened: as §3
[8] = Toxicity in human erythrocytes assessed as induction of hemolysis at 100 uM incubated for 30 mins by microplate reader assay; assay type: cell-based, Erythrocyte; conditions: read-out: Activity
Procedure, shortened: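 Fresh human blood erythrocytes, PBS-washed, were incubated as a 4% (v/v) final suspension with peptide (0.1–400 μM final) for 30 min at 37 °C with gentle agitation. After centrifugation, hemoglobin in the supernatant was read at A540. Percent hemolysis was calculated against 1% Triton X-100 (positive) and untreated cells; triplicate.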

[9] = Cytotoxicity against human 1BR3G cells after 24 hrs by cell titer blue dye assay; assay type: cell-based
Procedure, shortened: (§4)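 1BR3G fibroblasts grown in DMEM/10% FBS, seeded 5000 cells/well, incubated 24 h at 37 °C, then medium swapped for 2% FBS medium with 2-fold peptide dilutions (0.1–100 μM final). After 30 min, Cell Titer Blue dye was added; fluorescence (ex 530/em 590 nm) read 4 and 24 h later. Viability relative to untreated medium controls; triplicate.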

[10] = system: Escherichia coli; test: Antibacterial activity against Escherichia coli ATCC 25922 by microdilution method; assay type: functional; procedure, shortened: as §2
[11] = Cytotoxicity against human 1BR3G cells after 4 hrs by cell titer blue dye assay; assay type: cell-based; procedure, shortened: as §4
[12] = Half life in human serum at 1 mM incubated for 24 hrs by LC-MS analysis; assay type: ADME, cell-free
Procedure, shortened: (§5)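 Human serum combined with equal volume of 1 mM aqueous peptide stock, incubated 24 h at 37 °C with gentle swirling. Aliquots taken at 0, 1, 5, 10, 30, 120, 360 and 1440 min, quenched with 15% trichloroacetic acid for 30 min at 4 °C, and centrifuged to remove serum proteins. Remaining peptide followed by LC-MS.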

[13] = system: Acinetobacter baumannii; test: Antibacterial activity against clinical isolate Acinetobacter baumannii by microdilution method; assay type: functional
Procedure, shortened: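 A. baumannii clinical isolate subcultured at least twice on sheep blood agar, 24 h incubation before testing; saline suspension adjusted to 0.5 McFarland. Broth microdilution MIC in Mueller–Hinton broth per CLSI; gentamicin as control antibiotic.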

[14] = system: HL-60; test: Cytotoxicity against human HL60 cells after 24 hrs by cell titer blue dye assay; assay type: functional, cell-based; procedure, shortened: as §1
[15] = system: THP-1; test: Cytotoxicity against human THP1 cells after 4 hrs by cell titer blue dye assay; assay type: functional, cell-based; conditions: for IC50: THP-1, 4 h; procedure, shortened: as §3
[16] = system: Jurkat E6.1; test: Cytotoxicity against human Jurkat E6-1 cells after 4 hrs by cell titer blue dye assay; assay type: functional, cell-based; procedure, shortened: as §1
[17] = system: U-937; test: Cytotoxicity against human U937 cells after 24 hrs by cell titer blue dye assay; assay type: functional, cell-based; procedure, shortened: as §3
[18] = Toxicity in human erythrocytes assessed as induction of hemolysis up to 400 uM incubated for 30 mins by microplate reader assay; assay type: cell-based, Erythrocyte; conditions: read-out: Activity
Procedure, shortened: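 Fresh human blood collected in EDTA; erythrocytes washed three times in PBS. Mixed 1:1 with 2-fold serial peptide dilutions to final 4% (v/v) cells and 0.1–400 μM peptide. Incubated 30 min at 37 °C with gentle agitation, then centrifuged; supernatant A540 measured. Percent hemolysis scaled between untreated cells and 1% Triton X-100; triplicate.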

[19] = system: Enterococcus faecalis; test: Antibacterial activity against clinical isolate Enterococcus faecalis by microdilution method; assay type: functional; procedure, shortened: as §2
[20] = system: Staphylococcus aureus; test: Antibacterial activity against clinical isolate Staphylococcus aureus by microdilution method; assay type: functional; procedure, shortened: as §2
[21] = system: Jurkat E6.1; test: Cytotoxicity against human Jurkat E6-1 cells after 24 hrs by cell titer blue dye assay; assay type: functional, cell-based; procedure, shortened: as §1
[22] = system: Pseudomonas aeruginosa; test: Antibacterial activity against clinical isolate Pseudomonas aeruginosa by microdilution method; assay type: functional; procedure, shortened: as §2
[23] = system: Klebsiella pneumoniae; test: Antibacterial activity against clinical isolate Klebsiella pneumoniae by microdilution method; assay type: functional; procedure, shortened: as §2
[24] = Cytotoxicity against human HeLaS3 cells after 4 hrs by cell titer blue dye assay; assay type: functional, cell-based; conditions: HeLa S3, 4 h; procedure, shortened: as §3
[25] = system: Escherichia coli; test: Antibacterial activity against clinical isolate Escherichia coli by microdilution method; assay type: functional; procedure, shortened: as §2
[26] = system: Streptococcus pyogenes; test: Antibacterial activity against clinical isolate Streptococcus pyogenes by microdilution method; assay type: functional
Procedure, shortened: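 S. pyogenes isolate subcultured twice on sheep blood agar, incubated 24 h, suspended in saline to 0.5 McFarland. MIC by CLSI broth microdilution in Mueller–Hinton broth supplemented with 5% lysed horse blood; gentamicin control.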

[27] = Cytotoxicity against human 1BR3G cells assessed as reduction of cell viability at 100 uM after 4 hrs by cell titer blue dye assay; assay type: cell-based
Procedure, shortened: (§6)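 1BR3G human fibroblasts grown in DMEM with 10% FBS at 37 °C, 5% CO2; 5000 cells/well seeded for 24 h, then medium swapped for DMEM with 2% FBS holding 2-fold serial peptide dilutions (final 0.1–100 μM). After 30 min, Cell Titer Blue added; fluorescence (ex 530, em 590 nm) read 4 and 24 h after dye addition. Viability relative to 2% FBS medium-only controls; triplicate.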

[28] = Metabolic stability in human serum assessed as compound remaining at 1 mM after 24 hrs by LC-MS analysis; assay type: ADME, cell-free; conditions: read-out: Stability; procedure, shortened: as §5
[29] = Cytotoxicity against human 1BR3G cells assessed as reduction of cell viability at 100 uM after 24 hrs by cell titer blue dye assay; assay type: cell-based; procedure, shortened: as §6
[30] = Drug degradation in human serum at 1 mM after 24 hrs by LC-MS analysis; assay type: ADME, cell-free; conditions: read-out: Drug degradation; procedure, shortened: as §5

Row | Compound | MIC [2] [µM] | MIC [3] [µM] | Activity [4] | Activity [5] | MIC [6] [µM] | IC50 [7] [µM] | MIC [10] [µM] | half-life at 1000 µM [12] [min] | MIC [13] [µM] | Activity [14] | IC50 [15] [µM] | Activity [17] | hemolysis at 0.5 h [18] [%] | MIC [19] [µM] | MIC [20] [µM] | MIC [22] [µM] | MIC [23] [µM] | IC50 [24] [nM] | MIC [25] [µM] | MIC [26] [µM] | other results
1 | CC[C@H](C)[C@H](NC(=O)[C@H](CCCCN)NC(=O)[C@H](CCCCN)NC(=O)[C@H](CC(C)C)NC(=O)[C@H](CCCNC(=N)N)NC(=O)[C@H](CCCCN)NC(=O)[C@H](CCCCN)NC(=O)[C@@H](NC(=O)[C@H](CO)NC(=O)[C@H](CCCCN)NC(=O)[C@H](CCCCN)NC(=O)[C@@H](NC(=O)[C@H](CCCCN)NC(=O)[C@H](CCCCN)NC(=O)[C@H](Cc1ccccc1)NC(=O)[C@H](Cc1ccccc1)NC(=O)[C@H](CCCCN)NC(=O)[C@H](CCCCN)NC(=O)[C@H](Cc1ccccc1)NC(=O)[C@H](CCCNC(=N)N)NC(=O)[C@@H](N)CCCCN)C(C)C)C(C)C)C(=O)N[C@@H](Cc1ccccc1)C(=O)N[C@@H](CCCCN)C(=O)N[C@@H](CCCCN)C(=O)N1CCC[C@H]1C(=O)N[C@@H](CCSC)C(=O)N[C@H](C(=O)N[C@H](C(=O)NCC(=O)N[C@H](C(=O)N[C@H](C(=O)N[C@H](C(=O)N1CCC[C@H]1C(=O)N[C@@H](Cc1ccccc1)C(N)=O)[C@@H](C)CC)[C@H](C)O)C(C)C)[C@@H](C)CC)C(C)C | 7.7 (≈ 32 µg/mL) | 7.7 (≈ 32 µg/mL) | Active | Active | 0.24 (≈ 0.996 µg/mL) | < 1 | 0.06 (≈ 0.249 µg/mL) | 71 | 3.8 (≈ 15.8 µg/mL) | Active | 1.56 | Active | 33 | 31 (≈ 129 µg/mL) | 7.7 (≈ 32 µg/mL) | 3.8 (≈ 15.8 µg/mL) | 1.9 (≈ 7.89 µg/mL) | < 1000 | 3.8 (≈ 15.8 µg/mL) | 3.8 (≈ 15.8 µg/mL) | IC50 ([1]; HL-60, 4 h): > 12.5 µM; hemolysis at 0.5 h, 100 µM [8]: 7%; Activity [9]: Toxic; IC50 [11]: 6.25 µM; IC50 ([16]; Jurkat E6.1, 4 h): > 12.5 µM; Activity [21]: Active
2 | GENTAMICIN | 17 | 0.5 |  |  | 2.1 |  | 1 |  | 17 |  |  |  |  | 34 | 0.5 | 17 | 4.2 |  | 34 | 17 | 
3 | CC[C@H](C)[C@H](NC(=O)[C@H](CCCCN)NC(=O)[C@H](CCCCN)NC(=O)[C@H](CC(C)C)NC(=O)[C@H](CCCNC(=N)N)NC(=O)[C@H](CCCCN)NC(=O)[C@@H](N)CCCCN)C(=O)N[C@@H](Cc1ccccc1)C(=O)N[C@@H](CCCCN)C(=O)N[C@@H](CCCCN)C(=O)N1CCC[C@H]1C(=O)N[C@@H](CCSC)C(=O)N[C@H](C(=O)N[C@H](C(=O)NCC(=O)N[C@H](C(=O)N[C@H](C(=O)N[C@H](C(=O)N1CCC[C@H]1C(=O)N[C@@H](Cc1ccccc1)C(N)=O)[C@@H](C)CC)[C@H](C)O)C(C)C)[C@@H](C)CC)C(C)C | 54 (≈ 128 µg/mL) | 54 (≈ 128 µg/mL) | Active | Active | 27 (≈ 64 µg/mL) | 6.25 | 0.11 (≈ 0.261 µg/mL) | 770 | 1.7 (≈ 4.03 µg/mL) |  | 25 | Active | 7 | 54 (≈ 128 µg/mL) | 54 (≈ 128 µg/mL) | 27 (≈ 64 µg/mL) | 3.4 (≈ 8.06 µg/mL) | 1000 | 3.4 (≈ 8.06 µg/mL) | 3.4 (≈ 8.06 µg/mL) | Activity [27]: 20%; remaining at 24 h, 1000 µM [28]: 10%; Activity [29]: Non-toxic
4 | CC(C)[C@H](NC(=O)[C@H](CO)NC(=O)[C@H](CCCCN)NC(=O)[C@H](CCCCN)NC(=O)[C@@H](NC(=O)[C@H](CCCCN)NC(=O)[C@H](CCCCN)NC(=O)[C@H](Cc1ccccc1)NC(=O)[C@H](Cc1ccccc1)NC(=O)[C@H](CCCCN)NC(=O)[C@H](CCCCN)NC(=O)[C@H](Cc1ccccc1)NC(=O)[C@H](CCCNC(=N)N)NC(=O)[C@@H](N)CCCCN)C(C)C)C(N)=O (H-KRFKKFFKKVKKSV-NH2) | 71 (≈ 128 µg/mL) | 71 (≈ 128 µg/mL) | inactive | Active | 71 (≈ 128 µg/mL) |  | 71 (≈ 128 µg/mL) | 21 | 71 (≈ 128 µg/mL) | inactive |  | inactive | 7 | 71 (≈ 128 µg/mL) | 71 (≈ 128 µg/mL) | 71 (≈ 128 µg/mL) | 71 (≈ 128 µg/mL) | > 10000 | 71 (≈ 128 µg/mL) | 36 (≈ 64.7 µg/mL) | Activity [1]: inactive; Activity [27]: 20%; Activity [7]: inactive; Activity [29]: Non-toxic; Activity [15]: inactive; Activity [16]: inactive; Activity [21]: inactive; metabolised at 24 h, 1000 µM [30]: 100%
